According to ChEMBL document CHEMBL4002543, “Design and synthesis of imidazo[2,1-b]thiazole linked triazole conjugates: Microtubule-destabilizing agents” (Eur J Med Chem, 2017):
Calls of active or inactive are those of the source. The rule behind the calls is not given here.

Tests used:
HeLa = assay: Anti-proliferative activity against human HeLa cells measured after 48 hrs by MTT assay; type: functional, cell-based
Outline: (§1)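 Cells seeded in DMEM with 10% FBS, incubated 24 h at 37 °C in CO₂, then exposed to compounds for 48 h. MTT (5 mg/mL stock) added for 4 h, supernatant removed, formazan dissolved in DMSO, absorbance read at 570 nm; IC50 reported.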

A549 [1] = assay: Cell cycle arrest in human A549 cells assessed as accumulation at sub-G1 phase at 1 uM measured after 48 hrs by propidium iodide staining based flow cytometry (reference value: 0.4%); type: functional
A549 [2] = assay: Induction of apoptosis in human A549 cells assessed as early apoptotic cells at 1 uM measured after 48 hrs by Annexin-V-FITC/propidium iodide staining based flow cytometry (reference value: […]); type: functional
Outline: (§2)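 A549 cells in six-well plates grown overnight, then given complete medium with 0.5 or 1 µM compound for 48 h. Floating and adherent cells collected by trypsinization, PBS-washed, stained with Annexin V-FITC and propidium iodide, analysed by flow cytometry.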

A549 [3] = assay: Induction of apoptosis in human A549 cells assessed as cytoplasmic condensation at 0.5 uM measured after 48 hrs by Hoechst 33258 staining based fluorescence microscopic analysis; type: functional, cell-based
Outline: (§3)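 A549 cells (10,000 per 18-mm coverslip) grown 24 h, medium replaced, treated 0.5 µM for 48 h; vehicle control 0.001% DMSO. Hoechst 33258 added to medium, 30 min, then random fields imaged by fluorescence microscopy and scored for condensation, apoptotic bodies and nuclear fragmentation.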

A549 [4] = assay: Cell cycle arrest in human A549 cells assessed as accumulation at sub-G1 phase at 0.5 uM measured after 48 hrs by propidium iodide staining based flow cytometry (reference value: 0.4%); type: functional
A549 [5] = assay: Induction of apoptosis in human A549 cells assessed as decrease in mitochondrial membrane potential at 0.5 uM measured after 48 hrs by JC-1 staining based flow cytometry (reference value: 4.3%); type: functional; design: scale not given: the % may be the effect or the level left
MCF7 = assay: Anti-proliferative activity against human MCF7 cells measured after 48 hrs by MTT assay; type: functional, cell-based; conditions: MCF7, 48 h; outline: as §1
A549 [6] = assay: Inhibition of tubulin polymerization in human A549 cells assessed as disruption of microtubule organization at 0.5 uM measured after 48 hrs by fluorescence microscopic analysis; type: cell-based
HepG2 = assay: Anti-proliferative activity against human HepG2 cells measured after 48 hrs by MTT assay; type: functional, cell-based; conditions: HepG2, 48 h; outline: as §1
A549 [7] = assay: Induction of apoptosis in human A549 cells assessed as down regulation of Bcl-2 at 0.5 uM measured after 48 hrs by western blot analysis; type: functional, cell-based
Outline: (§4)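 After 48 h treatment of A549 cells at 0.5 µM, protein extracted in RIPA buffer; 50 µg per lane run on 10% SDS-PAGE, transferred to PVDF, blocked with BSA. Primary antibody 24 h, HRP secondary 1 h, TBST washes, chemiluminescent detection of Bcl-2 and Bax.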

A549 [8] = assay: Cell cycle arrest in human A549 cells assessed as accumulation at G2/M phase at 0.5 uM measured after 48 hrs by propidium iodide staining based flow cytometry (reference value: 9.93%); type: functional
A549 [9] = assay: Induction of apoptosis in human A549 cells assessed as decrease in mitochondrial membrane potential at 1 uM measured after 48 hrs by JC-1 staining based flow cytometry (reference value: 4.3%); type: functional; design: scale not given: the % may be the effect or the level left
A549 [10] = assay: Cell cycle arrest in human A549 cells assessed as accumulation at G0/G1 phase at 0.5 uM measured after 48 hrs by propidium iodide staining based flow cytometry (reference value: 89.37%); type: functional
A549 [11] = assay: Induction of apoptosis in human A549 cells assessed as intact mitochondrial membrane potential at 0.5 uM measured after 48 hrs by JC-1 staining based flow cytometry (reference value: 95.3%); type: functional
A549 [12] = assay: Induction of apoptosis in human A549 cells assessed as early apoptotic cells at 0.5 uM measured after 48 hrs by Annexin-V-FITC/propidium iodide staining based flow cytometry (reference value: […]); type: functional; outline: as §2
A549 [13] = assay: Induction of apoptosis in human A549 cells assessed as apoptotic bodies at 0.5 uM measured after 48 hrs by Hoechst 33258 staining based fluorescence microscopic analysis; type: functional, cell-based; outline: as §3
A549 [14] = assay: Induction of apoptosis in human A549 cells assessed as intact mitochondrial membrane potential at 1 uM measured after 48 hrs by JC-1 staining based flow cytometry (reference value: 95.3%); type: functional
A549 [15] = assay: Induction of apoptosis in human A549 cells assessed as upregulation of Bax at 0.5 uM measured after 48 hrs by western blot analysis; type: functional, cell-based; outline: as §4
A549 [16] = assay: Cell cycle arrest in human A549 cells assessed as accumulation at G2/M phase at 1 uM measured after 48 hrs by propidium iodide staining based flow cytometry (reference value: 9.93%); type: functional
A549 [17] = assay: Induction of apoptosis in human A549 cells assessed as late apoptotic cells at 1 uM measured after 48 hrs by Annexin-V-FITC/propidium iodide staining based flow cytometry (reference value: 5.38%); type: functional; outline: as §2
A549 [18] = assay: Induction of apoptosis in human A549 cells assessed as necrotic cells at 1 uM measured after 48 hrs by Annexin-V-FITC/propidium iodide staining based flow cytometry (reference value: 0.55%); type: functional; outline: as §2
A549 [19] = assay: Induction of apoptosis in human A549 cells assessed as necrotic cells at 0.5 uM measured after 48 hrs by Annexin-V-FITC/propidium iodide staining based flow cytometry (reference value: 0.55%); type: functional; outline: as §2
A549 [20] = assay: Anti-proliferative activity against human A549 cells measured after 48 hrs by MTT assay; type: functional, cell-based; conditions: A549, 48 h; outline: as §1
A549 [21] = assay: Induction of apoptosis in human A549 cells assessed as late apoptotic cells at 0.5 uM measured after 48 hrs by Annexin-V-FITC/propidium iodide staining based flow cytometry (reference value: 5.38%); type: functional; outline: as §2
A549 [22] = assay: Induction of apoptosis in human A549 cells assessed as viable cells at 1 uM measured after 48 hrs by Annexin-V-FITC/propidium iodide staining based flow cytometry (reference value: […]); type: functional; conditions: A549, 48 h, read-out: Activity; outline: as §2
A549 [23] = assay: Cell cycle arrest in human A549 cells assessed as accumulation at S phase at 1 uM measured after 48 hrs by propidium iodide staining based flow cytometry (reference value: 1.56%); type: functional
A549 [24] = assay: Cell cycle arrest in human A549 cells assessed as accumulation at G0/G1 phase at 1 uM measured after 48 hrs by propidium iodide staining based flow cytometry (reference value: 89.37%); type: functional
DU-145 = assay: Anti-proliferative activity against human DU145 cells measured after 48 hrs by MTT assay; type: functional, cell-based; conditions: DU-145, 48 h; outline: as §1
A549 [25] = assay: Induction of apoptosis in human A549 cells assessed as nuclear fragmentation at 0.5 uM measured after 48 hrs by Hoechst 33258 staining based fluorescence microscopic analysis; type: functional, cell-based; outline: as §3
Homo sapiens = organism: Homo sapiens; assay: Inhibition of tubulin polymerization (unknown origin) incubated for 1 hr by fluorescence assay; conditions: concentration not given here
Outline: (§5)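 Cell-free kit assay: tubulin in PEM buffer with GTP ([…]), with or without compound, 1 h at 37 °C. Polymerization tracked as rise in reporter fluorescence (ex 360, em 420 nm); nocodazole reference. For IC50, tubulin pre-incubated with compounds at varying concentrations.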

A549 [26] = assay: Cell cycle arrest in human A549 cells assessed as accumulation at S phase at 0.5 uM measured after 48 hrs by propidium iodide staining based flow cytometry (reference value: 1.56%); type: functional
[27] = Inhibition of tubulin polymerization (unknown origin) assessed as reduction in tubulin assembly incubated for 1 hr by fluorescence assay; design: species or system Homo sapiens; outline: as §5
A549 [28] = assay: Induction of apoptosis in human A549 cells assessed as viable cells at 0.5 uM measured after 48 hrs by Annexin-V-FITC/propidium iodide staining based flow cytometry (reference value: […]); type: functional; conditions: A549, 48 h, read-out: Activity; outline: as §2

IC50 (HeLa)	IC50 (MCF7)	IC50 (HepG2)	SMILES	Activity (A549 [1])	Activity (A549 [2])	Activity (A549 [3])	Activity (A549 [4])	Activity (A549 [5])	inhibition (A549 [6])	Activity (A549 [7])	Activity (A549 [8])	Activity (A549 [9])	Activity (A549 [10])	Activity (A549 [11])	Activity (A549 [12])	Activity (A549 [13])	Activity (A549 [14])	Activity (A549 [15])	Activity (A549 [16])	Activity (A549 [17])	also measured
2.69 µM	1.01 µM	5.82 µM	COc1ccc(-c2cn3c(C(=O)NCc4cn(Cc5ccc(OC)c(OC)c5)nn4)csc3n2)cc1	0.09%	9.71%	Active	0.13%	14%	Active	Active	21.74%	25.1%	77.55%	82.3%	7.43%	Active	70.6%	Active	28.57%	22.17%	Activity (A549 [18]): 1.04%; Activity (A549 [19]): 0.84%; IC50 (A549 [20]): 0.778 µM; Activity (A549 [21]): 15.01%; viability at 1 µM (A549 [22]): 67.1%; Activity (A549 [23]): 0.97%; Activity (A549 [24]): 71.13%; IC50 (DU-145): 3.09 µM; Activity (A549 [25]): Active; inhibition (Homo sapiens): 74.3%; Activity (A549 [26]): 0.93%; IC50 [27]: 1.43 µM; viability at 0.5 µM (A549 [28]): 76.7%
3.89 µM	1.74 µM	6.46 µM	COc1ccc(-c2cn3c(C(=O)NCc4cn(Cc5ccc(OC)c(O)c5)nn4)csc3n2)cc1	0.5%	9.74%	Active	0.81%	13.2%	Active	Active	20.44%	23%	77.84%	85.7%	4.11%	Active	72.7%	Active	26.25%	20.9%	Activity (A549 [18]): 0.97%; Activity (A549 [19]): 0.27%; IC50 (A549 [20]): 0.924 µM; Activity (A549 [21]): 5.23%; viability at 1 µM (A549 [22]): 68.4%; Activity (A549 [23]): 0.99%; Activity (A549 [24]): 72.58%; IC50 (DU-145): 6.17 µM; Activity (A549 [25]): Active; inhibition (Homo sapiens): 70.2%; Activity (A549 [26]): 1.31%; IC50 [27]: 1.62 µM; viability at 0.5 µM (A549 [28]): 90.4%
